Test results from ChEMBL document CHEMBL3407388, “Synthesis, anticancer activity and molecular docking studies on a series of heterocyclic trans-cyanocombretastatin analogues as antitubulin agents” (2015).

Columns and labels:
Type in all cases: functional
SK-MEL-5 = assay: Cytotoxicity against human SK-MEL-5 cells assessed as growth inhibition after 48 hrs by SRB assay; settings: SK-MEL-5, 48 h
How it was run: (§1)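 NCI 60-cell panel; compounds passing a single-dose screen (10−5 M, 48 h) were tested at five 10-fold dilutions (10−4 to 10−8 M) with 48 h drug exposure. GI50 is the molar concentration giving 50% reduction in net cell growth relative to cell numbers on day 0.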

SN12C = assay: Cytotoxicity against human SN12C cells assessed as growth inhibition after 48 hrs by SRB assay; how it was run: as §1
MOLT-4 = assay: Cytotoxicity against human MOLT4 cells assessed as growth inhibition after 48 hrs by SRB assay; settings: MOLT-4, 48 h; how it was run: as §1
MDA-MB-435 = assay: Cytotoxicity against human MDA-MB-435 cells assessed as growth inhibition after 48 hrs by SRB assay; settings: MDA-MB-435, 48 h; how it was run: as §1
[1] = Cytotoxicity against human OVCAR5 cells assessed as growth inhibition after 48 hrs by SRB assay; settings: OVCAR-5, 48 h; how it was run: as §1
DU-145 = assay: Cytotoxicity against human DU145 cells assessed as growth inhibition after 48 hrs by SRB assay; settings: DU-145, 48 h; how it was run: as §1
[2] = Cytotoxicity against human NCI-ADR-RES cells assessed as growth inhibition after 48 hrs by SRB assay; how it was run: as §1
HCC 2998 = assay: Cytotoxicity against human HCC2998 cells assessed as growth inhibition after 48 hrs by SRB assay; settings: HCC 2998, 48 h; how it was run: as §1
NCI-H460 = assay: Cytotoxicity against human NCI-H460 cells assessed as growth inhibition after 48 hrs by SRB assay; settings: NCI-H460, 48 h; how it was run: as §1
[3] = Cytotoxicity against human OVCAR4 cells assessed as growth inhibition after 48 hrs by SRB assay; settings: OVCAR-4, 48 h; how it was run: as §1
SF-295 = assay: Cytotoxicity against human SF295 cells assessed as growth inhibition after 48 hrs by SRB assay; settings: SF-295, 48 h; how it was run: as §1
SNB-19 = assay: Cytotoxicity against human SNB19 cells assessed as growth inhibition after 48 hrs by SRB assay; settings: SNB-19, 48 h; how it was run: as §1
KM12 = assay: Cytotoxicity against human KM12 cells assessed as growth inhibition after 48 hrs by SRB assay; settings: KM12, 48 h; how it was run: as §1
SK-OV-3 = assay: Cytotoxicity against human SKOV3 cells assessed as growth inhibition after 48 hrs by SRB assay; settings: SK-OV-3, 48 h; how it was run: as §1
MCF7 = assay: Cytotoxicity against human MCF7 cells assessed as growth inhibition after 48 hrs by SRB assay; settings: MCF7, 48 h; how it was run: as §1
K562 = assay: Cytotoxicity against human K562 cells assessed as growth inhibition after 48 hrs by SRB assay; settings: K562, 48 h; how it was run: as §1
SF-539 = assay: Cytotoxicity against human SF539 cells assessed as growth inhibition after 48 hrs by SRB assay; settings: SF-539, 48 h; how it was run: as §1
SF-268 = assay: Cytotoxicity against human SF268 cells assessed as growth inhibition after 48 hrs by SRB assay; settings: SF-268, 48 h; how it was run: as §1
U-251 = assay: Cytotoxicity against human U251 cells assessed as growth inhibition after 48 hrs by SRB assay; settings: U-251, 48 h
786-0 = assay: Cytotoxicity against human 786-0 cells assessed as growth inhibition after 48 hrs by SRB assay; settings: 786-0, 48 h; how it was run: as §1
COLO 205 = assay: Cytotoxicity against human COLO205 cells assessed as growth inhibition after 48 hrs by SRB assay; settings: COLO 205, 48 h; how it was run: as §1
TK-10 = assay: Cytotoxicity against human TK10 cells assessed as growth inhibition after 48 hrs by SRB assay; settings: TK-10, 48 h
[4] = Cytotoxicity against human UACC62 cells assessed as growth inhibition after 48 hrs by SRB assay; settings: UACC-62, 48 h
RXF 393 = assay: Cytotoxicity against human RXF393 cells assessed as growth inhibition after 48 hrs by SRB assay; settings: RXF 393, 48 h; how it was run: as §1
A498 = assay: Cytotoxicity against human A498 cells assessed as growth inhibition after 48 hrs by SRB assay; settings: A498, 48 h; how it was run: as §1
[5] = Cytotoxicity against human HCT15 cells assessed as growth inhibition after 48 hrs by SRB assay; settings: HCT-15, 48 h; how it was run: as §1
[6] = Cytotoxicity against human HCT116 cells assessed as growth inhibition after 48 hrs by SRB assay; settings: HCT-116, 48 h; how it was run: as §1
BT-549 = assay: Cytotoxicity against human BT549 cells assessed as growth inhibition after 48 hrs by SRB assay; settings: BT-549, 48 h; how it was run: as §1
LOX IMVI = assay: Cytotoxicity against human LOXIMVI cells assessed as growth inhibition after 48 hrs by SRB assay; how it was run: as §1
CAKI-1 = assay: Cytotoxicity against human Caki1 cells assessed as growth inhibition after 48 hrs by SRB assay; settings: CAKI-1, 48 h; how it was run: as §1
[7] = Cytotoxicity against human PC3 cells assessed as growth inhibition after 48 hrs by SRB assay; settings: PC-3, 48 h; how it was run: as §1
HT-29 = assay: Cytotoxicity against human HT-29 cells assessed as growth inhibition after 48 hrs by SRB assay; settings: HT-29, 48 h; how it was run: as §1
SNB-75 = assay: Cytotoxicity against human SNB75 cells assessed as growth inhibition after 48 hrs by SRB assay; settings: SNB-75, 48 h
SW-620 = assay: Cytotoxicity against human SW620 cells assessed as growth inhibition after 48 hrs by SRB assay; settings: SW-620, 48 h
IGROV-1 = assay: Cytotoxicity against human IGROV1 cells assessed as growth inhibition after 48 hrs by SRB assay; settings: IGROV-1, 48 h; how it was run: as §1
[8] = Cytotoxicity against human OVCAR8 cells assessed as growth inhibition after 48 hrs by SRB assay; settings: OVCAR-8, 48 h; how it was run: as §1
NCI-H226 = assay: Cytotoxicity against human NCI-H226 cells assessed as growth inhibition after 48 hrs by SRB assay; settings: NCI-H226, 48 h; how it was run: as §1
RPMI-8226 = assay: Cytotoxicity against human RPMI8226 cells assessed as growth inhibition after 48 hrs by SRB assay; settings: RPMI-8226, 48 h; how it was run: as §1
[9] = Cytotoxicity against human OVCAR3 cells assessed as growth inhibition after 48 hrs by SRB assay; settings: OVCAR-3, 48 h; how it was run: as §1
NCI-H23 = assay: Cytotoxicity against human NCI-H23 cells assessed as growth inhibition after 48 hrs by SRB assay; settings: NCI-H23, 48 h; how it was run: as §1
HL-60(TB) = assay: Cytotoxicity against human HL-60(TB) cells assessed as growth inhibition after 48 hrs by SRB assay; settings: HL-60, 48 h
How it was run: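 NCI 60-cell panel, leukemia subpanel. Five-dose screen at 10-fold dilutions from 10−4 to 10−8 M with 48 h drug exposure. GI50 is the molar concentration giving 50% reduction in net cell growth compared with cell numbers on day 0.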

[10] = Cytotoxicity against human UO31 cells assessed as growth inhibition after 48 hrs by SRB assay; settings: UO-31, 48 h
MDA-MB-231 = assay: Cytotoxicity against human MDA-MB-231 cells assessed as growth inhibition after 48 hrs by SRB assay; settings: MDA-MB-231, 48 h; how it was run: as §1

COc1cc(/C(C#N)=C/c2cc3ccccc3n2Cc2ccc(C#N)cc2)cc(OC)c1OC
GI50 (SK-MEL-5): 60 nM | GI50 (SN12C): 269 nM | GI50 (MOLT-4): 274 nM | GI50 (MDA-MB-435): 24 nM | GI50 [1]: 259 nM | GI50 (DU-145): 207 nM | GI50 [2]: 73 nM | GI50 (HCC 2998): 265 nM | GI50 (NCI-H460): 93 nM | GI50 [3]: 672 nM | GI50 (SF-295): 37 nM | GI50 (SNB-19): 85 nM | GI50 (KM12): 47 nM | GI50 (SK-OV-3): 87 nM | GI50 (MCF7): 39 nM | GI50 (K562): 39 nM | GI50 (SF-539): 39 nM | GI50 (SF-268): 86 nM | GI50 (U-251): 44 nM | GI50 (786-0): 137 nM | GI50 (COLO 205): 97 nM | GI50 (TK-10): 20100 nM | GI50 [4]: 58 nM | GI50 (RXF 393): 55 nM | GI50 (A498): 29 nM | GI50 [5]: 89 nM | GI50 [6]: 47 nM | GI50 (BT-549): 109 nM | GI50 (LOX IMVI): 90 nM | GI50 (CAKI-1): 35 nM | GI50 [7]: 105 nM | GI50 (HT-29): 48 nM | GI50 (SNB-75): 39 nM | GI50 (SW-620): 48 nM | GI50 (IGROV-1): 183 nM | GI50 [8]: 124 nM | GI50 (NCI-H226): 14500 nM | GI50 (RPMI-8226): 199 nM | GI50 [9]: 42 nM | GI50 (NCI-H23): 246 nM | GI50 (HL-60(TB)): 31 nM | GI50 [10]: 201 nM | GI50 (MDA-MB-231): 294 nM

COc1ccc(/C(C#N)=C/c2c[nH]c3ccccc23)cc1OC
GI50 (SK-MEL-5): 4270 nM | GI50 (SN12C): 8100 nM | GI50 (MOLT-4): 3990 nM | GI50 (MDA-MB-435): 3950 nM | GI50 [1]: > 100000 nM | GI50 (DU-145): 22600 nM | GI50 [2]: 1700 nM | GI50 (HCC 2998): 12600 nM | GI50 (NCI-H460): 4510 nM | GI50 [3]: 22100 nM | GI50 (SF-295): 4920 nM | GI50 (SNB-19): 24200 nM | GI50 (KM12): 4040 nM | GI50 (SK-OV-3): 11900 nM | GI50 (MCF7): 3100 nM | GI50 (K562): 1650 nM | GI50 (SF-539): 8420 nM | GI50 (SF-268): 18900 nM | GI50 (U-251): 4970 nM | GI50 (786-0): 14100 nM | GI50 (COLO 205): 5310 nM | GI50 (TK-10): 13200 nM | GI50 [4]: 6980 nM | GI50 (RXF 393): 4480 nM | GI50 (A498): 3360 nM | GI50 [5]: 3700 nM | GI50 [6]: 35500 nM | GI50 (BT-549): 5380 nM | GI50 (LOX IMVI): 5320 nM | GI50 (CAKI-1): 4340 nM | GI50 [7]: 7850 nM | GI50 (HT-29): 3320 nM | GI50 (SNB-75): 6040 nM | GI50 (SW-620): 3530 nM | GI50 (IGROV-1): 21000 nM | GI50 [8]: 7380 nM | GI50 (NCI-H226): 20900 nM | GI50 (RPMI-8226): 3960 nM | GI50 [9]: 5680 nM | GI50 (NCI-H23): 7190 nM | GI50 (HL-60(TB)): 4570 nM | GI50 [10]: 14300 nM | GI50 (MDA-MB-231): 7180 nM

COc1cc(/C(C#N)=C/c2coc3ccccc23)cc(OC)c1OC
GI50 (SK-MEL-5): 336 nM | GI50 (SN12C): 2170 nM | GI50 (MOLT-4): 3820 nM | GI50 (MDA-MB-435): 278 nM | GI50 [1]: 3330 nM | GI50 (DU-145): 1880 nM | GI50 [2]: 382 nM | GI50 (HCC 2998): 4130 nM | GI50 (NCI-H460): 839 nM | GI50 [3]: 2610 nM | GI50 (SF-295): 446 nM | GI50 (SNB-19): 3630 nM | GI50 (KM12): 586 nM | GI50 (SK-OV-3): 1710 nM | GI50 (MCF7): 376 nM | GI50 (K562): 513 nM | GI50 (SF-539): 442 nM | GI50 (SF-268): 4790 nM | GI50 (U-251): 605 nM | GI50 (786-0): 6110 nM | GI50 (COLO 205): 449 nM | GI50 (TK-10): 2100 nM | GI50 [4]: 519 nM | GI50 (RXF 393): 496 nM | GI50 (A498): 458 nM | GI50 [5]: 492 nM | GI50 [6]: 517 nM | GI50 (BT-549): 927 nM | GI50 (LOX IMVI): 993 nM | GI50 (CAKI-1): 650 nM | GI50 [7]: 1840 nM | GI50 (HT-29): 394 nM | GI50 (SNB-75): 769 nM | GI50 (SW-620): 504 nM | GI50 (IGROV-1): 3060 nM | GI50 [8]: 2900 nM | GI50 (NCI-H226): 6200 nM | GI50 (RPMI-8226): 2470 nM | GI50 [9]: 277 nM | GI50 (NCI-H23): 4580 nM | GI50 (HL-60(TB)): 1030 nM | GI50 [10]: 2890 nM | GI50 (MDA-MB-231): 1710 nM
